From PubChem
PRMT1 inh = blocks human protein arginine methyltransferase 1 | Q99873 | recombinant PRMT1, activity-based probe fluorescence polarization | inhibition, % at 2.79 µM | 370,000 tested, 1.3% active;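 active means inhibition above about 21% made by adding two undisclosed values, limit read from the data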
UHRF1 MBD2 ctr = blocks human UHRF1 binding to methylated DNA; UHRF1 binding to methylated oligo, TR-FRET; Q96T88; inhibition, % at 4.4 µM; 370,000 tested, 0.75% active; in the data active means inhibition above about 21%;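 further: UHRF1 SRA domain binding a hemimethylated CpG hairpin DNA probe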
Target sequence (Q96T88 whole entry, looked up, the tested form may be a part): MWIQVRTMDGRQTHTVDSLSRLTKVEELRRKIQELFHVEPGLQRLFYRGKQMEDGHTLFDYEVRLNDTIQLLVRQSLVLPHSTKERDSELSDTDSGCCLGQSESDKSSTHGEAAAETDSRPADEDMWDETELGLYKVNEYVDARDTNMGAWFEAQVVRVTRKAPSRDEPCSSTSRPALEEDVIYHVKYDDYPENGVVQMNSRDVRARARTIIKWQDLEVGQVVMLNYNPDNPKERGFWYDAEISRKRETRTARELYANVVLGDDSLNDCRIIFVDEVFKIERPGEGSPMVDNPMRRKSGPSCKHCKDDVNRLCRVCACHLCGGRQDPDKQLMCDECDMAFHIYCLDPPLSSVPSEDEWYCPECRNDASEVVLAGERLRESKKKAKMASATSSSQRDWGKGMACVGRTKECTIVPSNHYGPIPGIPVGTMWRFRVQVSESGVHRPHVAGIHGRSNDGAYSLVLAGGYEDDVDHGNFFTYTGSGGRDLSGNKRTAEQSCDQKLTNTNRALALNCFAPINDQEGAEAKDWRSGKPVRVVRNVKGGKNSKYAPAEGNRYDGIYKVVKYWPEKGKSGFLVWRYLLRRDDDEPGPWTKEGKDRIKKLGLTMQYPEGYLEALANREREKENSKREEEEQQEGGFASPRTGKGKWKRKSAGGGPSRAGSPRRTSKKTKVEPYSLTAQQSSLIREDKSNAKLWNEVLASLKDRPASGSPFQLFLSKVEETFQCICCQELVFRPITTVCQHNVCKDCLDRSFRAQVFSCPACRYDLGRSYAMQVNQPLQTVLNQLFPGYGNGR
SIAE primary = blocks human sialic acid acetylesterase | SIAE FP-Rh probe binding, fluorescence polarization | 370,000 tested, 0.69% active | inhibition, % at 9.66 µM | Q9HAT2 | AID 1053197;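 active means inhibition above a cutoff: mean of compounds within the control limits plus 3 SD of those, cut at about 17% in these data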
TDP2 inh = TDP2 (human) inhibition, absorbance primary screen; inhibition, % at 12.8 µM; recombinant TDP2, T5PNP hydrolysis, p-nitrophenol absorbance 415 nm; O95551; 370,000 tested, 0.34% active;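 active means inhibition above the mean of all tested compounds plus 3 SD, set per campaign, cut at about 25% in these data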
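System: recombinant human TDP2 / Amount: 120 nM TDP2 per well / Also added: 5 mM T5PNP chromogenic substrate / Doses: 12.8 µM single point, 1% DMSO / Incubation: 2 h at 37 °C / Detection: p-Nitrophenol epi absorbance / Evaluation: % inhibition relative to enzyme-containing and enzyme-free wells / Repeats: singlicate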
LEDGF integ inh = blocks HIV-1 LEDGF/p75-dependent DNA integration; inhibition, % at 3.7 µM; TR-FRET IN-LEDGF/p75 DNA integration, Eu/Cy5; 370,000 tested, 0.64% active;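 active means inhibition above the screen-wide mean plus 3 SD, cut at about 13% in these data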;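 further: signal is the Cy5 over europium emission ratio at 671 and 618 nm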
MBD2 inh = blocks human MBD2 binding to methylated DNA | AID 686964 | Q9UBB5 | inhibition, % at 4.4 µM | TR-FRET, MBD2 binding to methylated oligonucleotide | 370,000 tested, 0.31% active; in the data active means inhibition above about 13%
PRMT1 inh conf = PRMT1 (human) inhibition, FP confirmation; 3,300 tested, 42% active; inhibition, % at 2.79 µM; shares compounds with PRMT1 inh; recombinant His-PRMT1, activity-based probe fluorescence polarization;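 active means mean inhibition across replicates above the hit cutoff derived for the earlier primary screen, cut at about 22% in these data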
Large screens that a line does not name were inactive (follow-up assays come after a bar, where shown). A selection: hits, their analogues and other compounds. The true share with any hit is near 3.3%.

CC(=O)C(=Nc1ccc(Cl)cc1Cl)NNc1cccc(Cl)c1	PRMT1 inh 61 | PRMT1 inh conf inactive
Cc1cc(C)cc(NC(=O)NCCCN2CCN(c3ccc(F)cc3)CC2)c1	none
COc1cccc(-n2c(=S)sc3c(=O)n(-c4ccccc4OC)c(=S)[nH]c32)c1	PRMT1 inh 82 | PRMT1 inh conf inactive
COC1=C[C@H](C(=O)N[C@H]2CCCC[C@@H]2NC(C)=O)[C@H](C)[C@@H](c2ccccc2)CC1=O	none
Cc1ccc(-c2nc(C3CCCN(S(=O)(=O)c4ccc(C)c(C)c4)C3)no2)cc1 (stereo not given)	none
O=C(CSc1nnc(COc2ccccc2)n1-c1ccccc1)Nc1ccc2c(c1)OCCO2	none
CC(C)c1ccc(N2C(=O)CC(Sc3ncn[nH]3)C2=O)cc1 (stereo not given)	PRMT1 inh 61 | PRMT1 inh conf 64
O=C(Cn1nc(-c2ccccc2)ccc1=O)NCCc1cccc(F)c1	none
O=C1CSc2ccc(C(=O)N3CCCC(C(=O)N4CCOCC4)C3)cc2N1 (stereo not given)	none
COc1ccc(-c2csc(NNC3=NCCCCC3)n2)cc1	PRMT1 inh 38 | PRMT1 inh conf 32
CC(C)N1CCc2c(sc(NC(=O)C(F)(F)F)c2-c2nc3ccccc3s2)C1	PRMT1 inh 31 | PRMT1 inh conf inactive
C[C@H]1[C@@H](NC(=O)c2cccc(C(F)(F)F)c2)CC[C@@]23CCCN2C(=O)CCC[C@@H]13	none
O=C(CC1CCCC1)N1CC[C@H]2[C@H](CCCN2Cc2ccccc2)C1	none
Cc1cccc(N2C(=O)c3cccc4cccc(c34)C2=O)c1	none
Cc1ccc(S(=O)(=O)Nc2ccc(O)c3ncccc23)cc1	none
O=C1NC(=S)CN1c1ccccc1	PRMT1 inh 65 | PRMT1 inh conf 60
Cc1nc(N2CCN(C(=O)c3ccco3)CC2)c(C#N)c2c1CCCC2	none
COc1cccc2cc3c(nc12)C[C@@H]1CCCC(=O)N2CCC[C@@]12C3	none
Cn1nnnc1Sc1ncnc2scc(-c3ccc[nH]3)c12	PRMT1 inh 31 | PRMT1 inh conf inactive
Cc1cnc(NC(=O)CSc2nnc(COc3c(C)cccc3C)o2)s1	PRMT1 inh 38 | PRMT1 inh conf inactive
O=C(NCCF)C1Nc2ccc(OC(F)(F)F)cc2C2C=CCC12 (stereo not given)	PRMT1 inh 29 | PRMT1 inh conf inactive
CC(=O)Oc1ccc(N2C(=O)C3C4C=CC(O4)C3C2=O)cc1 (stereo not given)	PRMT1 inh 95 | PRMT1 inh conf 27
Cc1ccc(N2C(=O)C3C4C=CC(CNC(=S)Nc5ccc(Cl)cc5)(O4)C3C2=O)cc1 (stereo not given)	PRMT1 inh 85 | PRMT1 inh conf 29
CCOC(=O)c1c(-c2ccco2)csc1NC(=O)COC(=O)c1cnccn1	PRMT1 inh 25 | PRMT1 inh conf inactive
O=C1/C(=C/c2ccccn2)SC(=S)N1Nc1ncc(C(F)(F)F)cc1Cl	PRMT1 inh 34.1 | PRMT1 inh conf inactive
Cc1ccc(-c2csc3nc(C)n(-n4cccc4)c(=O)c23)o1	PRMT1 inh 26 | PRMT1 inh conf inactive
O=[N+]([O-])c1cnc2ccccc2c1Sc1ccccc1	PRMT1 inh 73 | PRMT1 inh conf 71
COc1ccc(N2C(=O)c3n[nH]c(C)c3C2c2cccc(C(F)(F)F)c2)cc1 (stereo not given)	none
COc1ccc(N=c2scc(-c3ccc(OC)cc3)n2CCO)cc1	PRMT1 inh 36 | PRMT1 inh conf inactive
COC(=O)[C@H](C(C)C)N(CCCc1cn(CC2CCCCC2)nn1)S(=O)(=O)c1ccc(F)cc1Br	none
CCCNC(=O)c1nnsc1S(=O)c1ccc(Cl)cc1 (stereo not given)	PRMT1 inh 95 | PRMT1 inh conf 90
O=C1NC(=S)S/C1=C\c1cc(Cl)cc(Cl)c1O	PRMT1 inh 32 | PRMT1 inh conf 34
